# Data from ChEMBL document CHEMBL3525931, “Stereoselective interaction of pantoprazole with ABCG2. II. In vitro flux analysis” (Drug Metab Dispos, 2012).
# How the values were obtained:
# [1] = Permeability surface area for passive diffusion in MDCK2 cells assessed as transport at 50 uM after 0.5 to 1 hrs by HPLC method; type: ADME, cell-based, Canis lupus familiaris; conditions: dog, mdck-ii
# Procedure, shortened: (§1)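 PS_D (passive diffusion) derived from observed permeability of single PAN isomers across empty-vector (pcDNA3.1) MDCKII monolayers (TEER >200 Ω·cm²). Both A→B and B→A directions in serum-free Opti-MEM I at 37°C, with [3H]mannitol as paracellular marker. Receiver sampled at 0.5 and 1 h, PAN measured by HPLC-UV. PS_D calculated from a three-compartment model equation at each donor concentration.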
# [2] = Permeability surface area for passive diffusion in MDCK2 cells assessed as transport at 3 to 200 uM after 0.5 to 1 hrs by HPLC method; type: ADME, cell-based, Canis lupus familiaris; conditions: dog, mdck-ii; procedure, shortened: as §1
# [3] = Permeability surface area for passive diffusion in MDCK2 cells assessed as transport at 3 uM after 0.5 to 1 hrs by HPLC method; type: ADME, cell-based, Canis lupus familiaris; conditions: dog, mdck-ii; procedure, shortened: as §1
# [4] = Permeability surface area for passive diffusion in MDCK2 cells assessed as transport at 10 uM after 0.5 to 1 hrs by HPLC method; type: ADME, cell-based, Canis lupus familiaris; conditions: dog, mdck-ii; procedure, shortened: as §1
# [5] = Permeability surface area for passive diffusion in MDCK2 cells assessed as transport at 30 uM after 0.5 to 1 hrs by HPLC method; type: ADME, cell-based, Canis lupus familiaris; conditions: dog, mdck-ii; procedure, shortened: as §1
# [6] = Permeability surface area for passive diffusion in MDCK2 cells assessed as transport at 200 uM after 0.5 to 1 hrs by HPLC method; type: ADME, cell-based, Canis lupus familiaris; conditions: dog, mdck-ii; procedure, shortened: as §1
# [7] = substrate: COc1ccnc(C[S@+]([O-])c2nc3cc(OC(F)F)ccc3[nH]2)c1OC; experiment: (§2) Drug transport in MDCK2 cells expressing human ABCG2 assessed as ABCG2-mediated transport by HPLC method; type: ADME, cell-based, MDCK-II
# Procedure, shortened: (§3)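 Kinetics came from the same Transwell bidirectional flux runs in rat Abcg2- or human ABCG2-MDCKII, with donor 3–200 μM single isomer. Cellular concentrations were predicted from a three-compartment model using PS_D from mock cells and PS_PC from mannitol. Apparent apical efflux permeability was fitted against predicted cellular concentration by saturable kinetics to give K_M and T_max.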
# [8] = substrate: COc1ccnc(C[S@@+]([O-])c2nc3cc(OC(F)F)ccc3[nH]2)c1OC; experiment: as §2; type: ADME, cell-based, MDCK-II; procedure, shortened: as §3
# [9] = substrate: COc1ccnc(C[S@+]([O-])c2nc3cc(OC(F)F)ccc3[nH]2)c1OC; experiment: (§4) Drug transport in MDCK2 cells expressing rat ABCG2 assessed as ABCG2-mediated transport by HPLC method; type: ADME, cell-based, MDCK-II; procedure, shortened: as §3
# [10] = substrate: COc1ccnc(C[S@@+]([O-])c2nc3cc(OC(F)F)ccc3[nH]2)c1OC; experiment: as §4; type: ADME, cell-based, MDCK-II; procedure, shortened: as §3
molecule,measurement,setting,value
COc1ccnc(C[S+]([O-])c2nc3ccc(OC(F)F)cc3[nH]2)c1OC (racemic) [PANTOPRAZOLE],Papp,[1],251 uL/hr/cm2
same,Papp,[2],244 uL/hr/cm2
same,Papp,[3],231 uL/hr/cm2
same,Papp,[4],242 uL/hr/cm2
same,Papp,[5],226 uL/hr/cm2
same,Papp,[6],271 uL/hr/cm2
Broad substrate specificity ATP-binding cassette transporter ABCG2 (Homo sapiens) (protein) MSSSNVEVFIPVSQGNTNGFPATASNDLKAFTEGAVLSFHNICYRVKLKSGFLPCRKPVEKEILSNINGIMKPGLNAILGPTGGGKSSLLDVLAARKDPSGLSGDVLINGAPRPANFKCNSGYVVQDDVVMGTLTVRENLQFSAALRLATTMTNHEKNERINRVIQELGLDKVADSKVGTQFIRGVSGGERKRTSIGMELITDPSILFLDEPTTGLDSSTANAVLLLLKRMSKQGRTIIFSIHQPRYSIFKLFDSLTLLASGRLMFHGPAQEALGYFESAGYHCEAYNNPADFFLDIINGDSTAVALNREEDFKATEIIEPSKQDKPLIEKLAEIYVNSSFYKETKAELHQLSGGEKKKKITVFKEISYTTSFCHQLRWVSKRSFKNLLGNPQASIAQIIVTVVLGLVIGAIYFGLKNDSTGIQNRAGVLFFLTTNQCFSSVSAVELFVVEKKLFIHEYISGYYRVSSYFLGKLLSDLLPMRMLPSIIFTCIVYFMLGLKPKADAFFVMMFTLMMVAYSASSMALAIAAGQSVVSVATLLMTICFVFMMIFSGLLVNLTTIASWLSWLQYFSIPRYGFTALQHNEFLGQNFCPGLNATGNNPCNYATCTGEEYLVKQGIDLSPWGLWKNHVALACMIVIFLTIAYLKLLFLKKYS,Km,[7],0.59 µM
same,Km,[8],5.32 µM
Broad substrate specificity ATP-binding cassette transporter ABCG2 (Rattus norvegicus) (protein) MSSSNDHVLVPMSQRNKNGLPGMSSRGARTLAEGDVLSFHHITYRVKVKSGFLVRKTAEKEILSDINGIMKPGLNAILGPTGGGKSSLLDVLAARKDPRGLSGDVLINGAPQPANFKCSSGYVVQDDVVMGTLTVRENLQFSAALRLPKAMKTHEKNERINTIIKELGLDKVADSKVGTQFTRGISGGERKRTSIGMELITDPSILFLDEPTTGLDSSTANAVLLLLKRMSKQGRTIIFSIHQPRYSIFKLFDSLTLLASGKLMFHGPAQKALEYFASAGYHCEPYNNPADFFLDVINGDSSAVMLNRGEQDHEANKTEEPSKREKPIIENLAEFYINSTIYGETKAELDQLPVAQKKKGSSAFREPVYVTSFCHQLRWIARRSFKNLLGNPQASVAQLIVTVILGLIIGALYFGLKNDPTGMQNRAGVFFFLTTNQCFTSVSAVELFVVEKKLFIHEYISGYYRVSSYFFGKLVSDLLPMRFLPSVIYTCILYFMLGLKRTVEAFFIMMFTLIMVAYTASSMALAIAAGQSVVSVATLLMTISFVFMMLFSGLLVNLRTIGPWLSWLQYFSIPRYGFTALQHNEFLGQEFCPGLNVTMNSTCVNSYTICTGNDYLINQGIDLSPWGLWRNHVALACMIIIFLTIAYLKLLFLKKYS,Km,[9],0.25 µM
same,Km,[10],1.85 µM
